Assay results from ChEMBL document CHEMBL1275288, “Effect of milrinone analogues on intracellular calcium increase in single living H9C2 cardiac cells” (Eur J Med Chem, 2010).

Legend:
H9c2 [1] = test: Increase in cytoplasmic intracellular calcium level in differentiated rat H9c2 cells depolarized through 60 mM KCl application in presence of extracellular calcium assessed as cells that prolonged KCl-dependent intracellular [Ca2+] transient at 10 uM by Fura-2-AM dye based epifluorescent microscopy; assay type: functional
In short: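 Differentiated H9C2 cardiomyocytes (10 nM retinoic acid daily, 1% FCS) loaded with Fura 2-AM for 40 min, then 15 min at 37 °C in NES. Depolarized with 60 mM KCl in NES with extracellular Ca2+. 10 µM compound given within 30 s after start of the KCl-dependent plateau. Ratio imaging at 340/380 nm excitation, 510 nm emission. Scored as percent of tested cells (n per compound) with prolonged transient.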

H9c2 [2] = test: Toxicity against undifferentiated rat H9c2 cells assessed as reduction in cell viability at 100 uM after 24 hrs by MTT assay; assay type: cell-based; conditions: h9c2, 24 h
In short: (§1)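 H9C2 rat embryonic ventricular cell line, grown subconfluent in DMEM-F12 with 10% heat-inactivated FBS; differentiated cells obtained in 1% FCS medium with 10 nM retinoic acid added daily with medium renewal. Cells, undifferentiated or differentiated, exposed 24 h to 10 nM, 1, 10 or 100 µM compound; viability by MTT reduction to formazan, optical density at 570 nm, expressed as percent of control.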

H9c2 [3] = test: Cytotoxicity against differentiated rat H9c2 cells assessed as reduction in cell viability at 10 uM after 24 hrs by MTT assay; assay type: cell-based; conditions: h9c2, 24 h; in short: as §1
H9c2 [4] = test: Increase in cytoplasmic intracellular calcium level in differentiated rat H9c2 cells at 10 uM by Fura-2-AM dye based epifluorescent microscopy; assay type: functional
In short: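 Retinoic acid (10 nM, daily)-differentiated H9C2 cells loaded 40 min with Fura 2-AM, washed in NES, held 15 min at 37 °C for dye de-esterification. Cells stimulated directly with 10 µM compound; single living cells imaged by epifluorescence microscopy, excitation 340/380 nm, emission 510 nm, whole-cell fluorescence ratio. Minimum 10, maximum 25 cells per compound; percentage of cells showing basal [Ca2+]i increase.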

H9c2 [5] = test: Cytotoxicity against differentiated rat H9c2 cells assessed as reduction in cell viability at 100 uM after 24 hrs by MTT assay; assay type: cell-based; conditions: h9c2, 24 h; in short: as §1
H9c2 [6] = test: Cytotoxicity against differentiated rat H9c2 cells assessed as reduction in cell viability at 1 uM after 24 hsr by MTT assay; assay type: cell-based; conditions: h9c2, 1 µM; in short: as §1
H9c2 [7] = test: Cytotoxicity against differentiated rat H9c2 cells assessed as reduction in cell viability at 10 nM after 24 hrs by MTT assay; assay type: cell-based; conditions: h9c2, 24 h, 0.01 µM; in short: as §1

Structure (SMILES)	Activity (H9c2 [1])	Activity (H9c2 [2])	Activity (H9c2 [3])	Activity (H9c2 [4])	Activity (H9c2 [5])	Activity (H9c2 [6])	Activity (H9c2 [7])
CCOC(=O)c1cc(C#N)c(=O)[nH]c1C	0%						
Cc1ccc(C#N)c(=O)[nH]1	45%	50%	75%	78%	50%	90%	90%
Cc1[nH]c(=O)c(C#N)cc1C(=O)OCCSc1nc2ccccc2s1	0%						
Cc1[nH]c(=O)c(C#N)cc1C(=O)OCCSc1ccccn1	0%						
Cc1[nH]c(=O)c(C#N)cc1C(=O)NC(C)c1ccccc1 (centres undefined)	0%						
Cc1[nH]c(=O)c(C#N)cc1-c1ccncc1 [MILRINONE]	50%		75%		50%	90%	90%
CCC(NC(=O)c1cc(C#N)c(=O)[nH]c1C)c1ccccc1 (centres undefined)	30%	50%	75%		50%	90%	90%
Cc1[nH]c(=O)c(C#N)cc1C(=O)OCc1ccccc1	0%						
CCOC(=O)N1CCC(NC(=O)c2cc(C#N)c(=O)[nH]c2C)CC1	25%	20%	75%		50%	90%	90%
Cc1[nH]c(=O)c(C#N)cc1C(=O)O	0%						
Cc1[nH]c(=O)c(C#N)cc1C(=O)NCc1ccccc1	40%	20%	75%				90%
